Screening data (PubChem)
The list is not random: actives were taken first. Their share in the collection is about 1.1%.
Diaph inh CS: diaphorase inhibitors and chemical oxidizers, primary screen, counter-screen for diaphorase-coupled primary assays, biochemical, uHTS, resorufin fluorescence | diaphorase resazurin-to-resorufin fluorescence, NADH, 16 min; bacterial (C. kluyveri) enzyme, not human | inhibition, % at 20 µM | 0.69% of 190,000 active;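 active = primary screen inhibition at 20 µM above a set limit, cut at about 50% in these data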;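 note: plate controls were DMSO with full reaction for no effect and wells lacking NADH for full effect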
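Test system: bacterial diaphorase enzyme (C. kluyveri); Quantity: 0.14 U/mL diaphorase, enzyme working solution; Times: reaction incubation of 16 min at room temperature; Measured by: fluorescence of resorufin formed from resazurin, Ex 544/Em 590 nm; Benchmarks: positive control minus NADH, DMSO neutral control.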
Diaphorase act: compounds boosting diaphorase resazurin reduction – biochemical, uHTS, resorufin fluorescence, counter-screen for diaphorase-coupled primary assays, primary screen | activation factor at 20 µM | AID 1229, 2008 | 0.005% of 190,000 active | Diaphorase/resazurin coupled assay, 16 min; stronger effect = higher value; 1 = vehicle wells, 0 = NADH-free wells;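 active = diaphorase activity raised at least twofold by the compound at 20 µM; inactive = activation factor below 2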
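test system = bacterial diaphorase enzyme (C. kluyveri) | quantity = enzyme 0.07 U/mL final | reagent = NADH substrate 0.114 mM plus resazurin dye 0.1 mM, final | incubation = 16 min enzyme reaction, ambient temperature | buffer or medium = HEPES pH 7.4 buffer with MgCl2 and Tween 20 | signal = fluorescence of resorufin, 544 nm excitation, 590 nm emission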
PMI act: activators of human PMI, primary screen, biochemical, fluorescence intensity, near-Km mannose 6-phosphate | activation factor at 20 µM | 0.005% of 190,000 active | Mannose-6-phosphate isomerase (Homo sapiens), P34949 | purified human PMI, coupled resazurin fluorescence, 20 min; stronger effect = higher value; 1 = vehicle control, 0 substrate-free wells;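 active = activation factor of 2 or more at 20 µM, relative to plate controls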
Target sequence (P34949 whole entry, looked up): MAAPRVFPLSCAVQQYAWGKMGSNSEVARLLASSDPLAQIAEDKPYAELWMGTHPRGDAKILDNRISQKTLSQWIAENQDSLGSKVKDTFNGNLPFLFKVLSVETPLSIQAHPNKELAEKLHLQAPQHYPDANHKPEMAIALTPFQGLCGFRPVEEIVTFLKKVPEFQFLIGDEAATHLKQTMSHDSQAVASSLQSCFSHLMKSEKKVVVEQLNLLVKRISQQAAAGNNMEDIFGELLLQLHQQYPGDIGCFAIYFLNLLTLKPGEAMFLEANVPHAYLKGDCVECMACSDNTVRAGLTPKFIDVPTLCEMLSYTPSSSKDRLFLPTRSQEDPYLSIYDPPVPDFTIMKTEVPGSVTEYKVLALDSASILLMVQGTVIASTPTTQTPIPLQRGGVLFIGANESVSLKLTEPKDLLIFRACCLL
G6PDH counter: L. mesenteroides G6PDH inhibitors, counter-screen for G6PDH-coupled screening assays, biochemical, Leuconostoc mesenteroides enzyme; Purified L. mesenteroides G6PDH, diaphorase/resazurin coupled fluorescence, 45 min; inhibition, % at 5 µM; 0.12% of 200,000 active; AID 1020, 2008; in the data active = inhibition above about 50%
PMI act hi M6P: human PMI activators, high substrate, primary screen, biochemical, fluorescence intensity, near-saturating mannose 6-phosphate | coupled PMI enzyme assay, resazurin fluorescence, 20 min; stronger effect = higher value; 1 = untreated enzyme, 0 = substrate-free blank | activation factor at 20 µM | 0.34% of 190,000 active | AID 1216, 2008;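 active = activation factor of 2 or more at 20 µM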
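Technique: Diaphorase-driven resazurin-to-resorufin fluorescence, excitation 544, emission 590 nm | Assay system: Human PMI in coupled enzyme assay | Times: Enzyme reaction with compound 20 min at room temperature | Medium: HEPES-buffered pH 7.4 with magnesium and detergent | Reagent: Mannose-6-phosphate 1.0 mM (near-saturating) plus 0.22 mM NADP+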
* = called active by the depositor; . = not tested or not shown.

SMILES	Diaph inh CS	Diaphorase act	PMI act	G6PDH counter	PMI act hi M6P
Cc1ccc(N2NC(C)(c3cccs3)NC2=S)cc1 (stereo unspecified)	21	0.8	1.6	2	2.7*
CCC1=C/C(=C/c2sc3ccccc3[n+]2CC)CC(C)(C)C1	17	0.8	1.6	-3	2.3*
Cc1cccc(C(=O)NC2C(=O)NNC2c2ccc(Cl)cc2)c1 (stereo unspecified)	52*	0.5	1	13	1
Cc1ccc(N/N=C/c2c(O)cc(C)oc2=O)cc1	20	0.8	1.4	3	2.2*
N#Cc1cc2c([nH]c1=S)CCCC2	-42	1.4	1.8	1	2*
O=C(NNC(=S)NC(=O)C12CC3CC(CC(C3)C1)C2)c1ccncc1	51*	0.5	1	1	1.1
COc1cc(CN2CCN(C(=O)CC(C)C)CC2)cc(OC)c1OC	-3	1	0.9	9	1
COc1ccc(N(CCCN2C(=O)c3cccc4cccc(c34)C2=O)C(=O)c2cccnc2)cc1	58*	0.4	0.8	8	0.7
N#Cc1cc2c([nH]c1=S)CCCCCC2	14	0.9	1.3	4	2.1*
Cc1ccsc1C1Nc2ccc3ncccc3c2C2=C1C(=O)CC(C)(C)C2 (stereo unspecified)	53*	0.5	0.7	14	0.5
CCCSC1=C(C#N)C(c2cc(OC)ccc2OC)CC(=O)N1 (stereo unspecified)	13	0.9	0.9	7	0.8
COc1ccccc1OCC(=O)Nn1c(=S)[nH]c2ncccc2c1=O	3	1	1	-18	1
Cc1ccc(NNS(=O)(=O)c2ccc(C)cc2)cc1	20	0.8	1.1	9	2*
O=C(CSc1ccc(-c2ccccn2)nn1)c1ccccc1	-1	1	1.1	2	1.2
CCOC(=O)C1=C(C)NC2=C(C(=O)CC(C)(C)C2)C1c1ccc2c(c1)CCCN2C (stereo unspecified)	10	0.9	1.5	6	2*
Cc1nccn1CCC(=O)Nc1ccc(Cl)cc1	11	0.9	0.9	10	0.9
CCOC(=O)c1c2c3c(c(Cl)ccc3[nH]c1=O)C(=O)c1ccccc1-2	38	0.6	1.6	13	2*
O=C(Nc1ccc(N2CCOCC2)cc1)c1ccc2nc(-c3ccco3)c(-c3ccco3)nc2c1	30	0.7	0.9	-60	1.1
COc1cc(-c2[nH]ncc2CN2CCN(Cc3cccs3)CC2)cc(OC)c1OC	4	1	0.9	7	0.9
Cc1ccc2sc(C)[n+](CCO)c2c1	7	0.9	1.1	-2	1.1
Cn1c(=O)c(=O)n(C)c2cc(S(=O)(=O)NCCOc3ccccc3Cl)ccc21	7	0.9	1.1	4	1.1
COc1ccc(C)cc1S(=O)(=O)Nc1ccc2c(c1)OCO2	8	0.9	1	-2	0.9
CCOc1ccccc1N1CSC2=C(C#N)C(c3c(OC)ccc4ccccc34)CC(=O)N2C1 (stereo unspecified)	67*	0.3	0.4	42	0.3
CCNC(=O)NC(=O)C(C)OC(=O)Cc1coc2cc3c(cc12)CCC3 (stereo unspecified)	5	1	1	-1	1
CCN(CC(=O)Nc1ccc(N2CCOCC2)cc1)CC(=O)NC(C)(C)C	14	0.9	1	-1	0.9
SMILES	Diaph inh CS	Diaphorase act	PMI act	G6PDH counter	PMI act hi M6P
O=C(O)Cc1ccc2oc(-c3cccnc3)nc2c1	4	1	1.1	12	1.1
Clc1ccc(-c2cn3cccnc3n2)cc1Cl	8	0.9	1.5	-13	2*
ON1C(c2ccc(Cl)cc2Cl)N(O)[C@H]2CCCC[C@H]21 (stereo partly specified)	-1	1	1.3	13	1.1
Cc1ccc(F)c(NC(=O)/C(C#N)=C(\O)c2ccc(C(C)(C)C)cc2)c1	19	0.8	1.1	1	1
O=S(=O)(NC1=NCCCCC1)c1ccc2ccccc2c1	5	0.9	1	1	1
O=C(CSc1nc2ccccc2n1CCc1ccccc1)c1ccc(O)c(O)c1	63*	0.4	1.1	14	1.6
Cc1ccc(-c2n[nH]c(=S)n2/N=C/C=C\c2ccccc2[N+](=O)[O-])cc1	66*	0.3	0.9	-7	0.9
CCOc1ccc(NC(=O)N2CCC(c3nc4ccccc4[nH]3)CC2)cc1	2	1	1.1	-1	0.8
Cc1ccc(C2C(C#N)=C(N)SC(N)=C2C#N)o1	66*	0.3	1.1	21	1.1
O=S(=O)(c1ccc(-c2ccccc2)cc1)N1CCOCC1	11	0.9	0.9	0	0.9
O=C(Cn1cc(C(=O)C(F)(F)F)c2cc(Br)ccc21)N1CCOCC1	6	0.9	1	-2	0.9
COc1ccc2c(C)cc(SC3CCOC3=O)nc2c1 (stereo unspecified)	12	0.9	1	5	0.9
N=c1c(S(=O)(=O)c2ccccc2)cc2c(=O)n3ccccc3nc2n1Cc1ccco1	51*	0.5	1.4	0	1.2
COCC(C)N1C(=O)Cc2c1nc(N)c1c(N)nc(N3CCN(c4ccccc4F)CC3)c(C#N)c21 (stereo unspecified)	60*	0.4	0.3	2	0.3
CCc1cc(/C(Cc2ccccn2)=N\Nc2ccccc2)c(O)cc1O	24	0.8	1.6	0	2.1*
COCCOc1cc(NC(=O)CS(=O)(=O)CC(=O)N(C)C)c(Cl)cc1Cl	24	0.8	0.9	7	0.9
CC(=O)Nc1cc(OC(C)=O)c2nonc2c1OC(C)=O	76*	0.2	0.2	59*	0.2
C/C(CC(=O)N1CCN(C=O)CC1)=N\NC(=O)c1ccc([N+](=O)[O-])cc1	.	.	.	3	.
CCOC(=O)N1CCC2(CC1)C(C#N)=C(N)Oc1c2c(C)nn1-c1cccc(Cl)c1	17	0.8	1.5	-1	2*
Cc1ccc(/C=C/S(=O)(=O)NCc2ccc(F)cc2)cc1	0	1	1.1	-4	1.1
Clc1cccc(N/N=C/c2ccc(N3CCOCC3)cc2)c1	7	0.9	1.4	13	2.3*
O=S(NCc1ccco1)C12CC3CC(CC(C3)C1)C2 (stereo unspecified)	24	0.8	1.5	4	2*
CC(=O)c1ccc(NC(=O)c2ccc3nc(-c4ccco4)c(-c4ccco4)nc3c2)cc1	55*	0.5	1.2	22	1.5
O=C(CSc1nc2ccccc2s1)Nc1ccc2c(c1)oc1ccccc12	1	1	1	-8	0.9
CCN(CC)Cc1cc(O)c(CN(CC)CC)cc1O	53*	0.5	0.7	57*	0.5
